Compound activity (PubChem)
Rows were chosen to be rich in hits. Some 4% of all compounds tested hit in one or more screens of this group.
FN deposition inh = fibronectin deposition inhibition | AH1F fibroblasts, Alexa488-fibronectin deposition fluorescence, overnight | inhibition, % at 12.6 µM | actives 0.086% (n = 350,000) | AID 743247;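 active = mean inhibition across replicates of 30% or more, regardless of how many single replicates reach that level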
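Material: AH1F fibroblast monolayer depositing Alexa488-labelled fibronectin into matrix / Amount: 10000 AH1F cells per well / Signal: fluorescence 485/525 nm / Medium: DMEM, 2% serum / Compound: single dose, pinned / Incubation: 1 h cell adhesion before compound, then overnight fibronectin incubation / Reagent: Alexa488-FN, 24 nM final / Read-out: inhibition of fibronectin deposition signal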
C2C12 statin = protects C2C12 myotubes from simvastatin toxicity; rescue of ATP level, % at 7.49 µM; actives 0.78% (n = 330,000); ATP luminescence, 48 h; scaled: DMSO 0, geranylgeraniol control 100;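 active = mean ATP rescue above about 67%, or every replicate alone reaching that limit, limit read from the data, passing the limit was not always enough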;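 also: myotubes were challenged with 10 µM simvastatin during compound exposure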
FGF22 binding = FGF22 (human) thermal shift binding; recombinant FGF22 thermal shift, SYPRO orange fluorescence; percent of sucrose octasulfate shift, DMSO zero; AID 651658; actives 1.5% (n = 340,000); Q9HCT0; activity (Tm shift, normalised), % at 9.99 µM;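 active = mean Tm shift, scaled 0 neutral to 100 positive control, at about 1.3% or above, every replicate too, limit read from the data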
Target sequence (Q9HCT0 whole entry, looked up): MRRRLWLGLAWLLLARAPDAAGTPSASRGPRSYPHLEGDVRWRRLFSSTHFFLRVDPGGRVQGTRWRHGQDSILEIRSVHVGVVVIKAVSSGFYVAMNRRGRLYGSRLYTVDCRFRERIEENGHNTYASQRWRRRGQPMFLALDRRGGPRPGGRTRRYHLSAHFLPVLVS
E-selectin induc = E-selectin induction on HUVECs; P16581; HUVEC E-selectin immunofluorescence imaging; normalized: neutral wells 0, TNF-alpha wells 100; activation, % at 7.58 µM; actives 0.37% (n = 260,000); AID 686992;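 active = mean E-selectin-positive cell signal at least 10% of the positive control, reached in at least 60% of replicates, without over 20% cell loss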
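Assay system: HUVEC primary endothelial cells. Input: 3,000 HUVEC seeded per well. Doses: one compound dose added by pin transfer. Read-out basis: % PE-positive cells. Benchmarks: TNF-alpha high, DMSO low. Detection: immunofluorescence imaging. Buffer or medium: EGM-2, gelatin.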
SIRT5 inh = inhibitors of human sirtuin-5 desuccinylase; actives 1.1% (n = 330,000); inhibition, % at 15 µM; AID 652115; Purified SirT5, succinyl-peptide AMC, trypsin-coupled fluorescence; Q9NXA8; in the data active = inhibition above about 15%
Target sequence (Q9NXA8 whole entry, looked up): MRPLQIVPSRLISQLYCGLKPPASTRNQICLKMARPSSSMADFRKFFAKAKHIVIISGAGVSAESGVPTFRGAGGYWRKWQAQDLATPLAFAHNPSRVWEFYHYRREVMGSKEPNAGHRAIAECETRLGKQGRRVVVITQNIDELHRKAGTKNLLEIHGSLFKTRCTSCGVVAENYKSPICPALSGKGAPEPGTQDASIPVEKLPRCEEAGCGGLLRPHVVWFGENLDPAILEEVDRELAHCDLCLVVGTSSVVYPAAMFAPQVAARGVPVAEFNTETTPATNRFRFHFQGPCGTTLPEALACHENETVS
rRNA inh HTS = inhibitors of bacterial rRNA selective over humanized ribosomes | E. coli WT GFP vs humanized-ribosome RFP mutants, fluorescence, 24 h; stronger effect = lower value; DMSO median 0, no signal -100 | GFP signal change (wild-type ribosome), % (no concentration beside the values) | actives 1.6% (n = 350,000) | AID 720706;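 active = significant combined selectivity score with lowered wild-type GFP, culture density cut under 30%, mutant RFP and density less affected; inactive = any of these conditions unmet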
Numbers stand for hits; - = inactive; . = no result shown; ! = not active in a repeat.

SMILES	FN deposition inh	C2C12 statin	FGF22 binding	E-selectin induc	SIRT5 inh	rRNA inh HTS
Cc1ccccc1S(=O)(=O)N1[C@@H]2CNC[C@H]1C2c1ccc(-c2ccc(C(=O)N(C)C)cc2)cc1 (some centres undefined)	-	.	.	-	-	-
Cc1cccc(NC(=S)NC2CCCC2)c1	-	.	.	-	.	.
CN(Cc1ccccc1)C(=O)C(C(=O)c1ccc(F)cc1)n1cc(Cl)ccc1=O (centres undefined)	-	.	-	-	-	-30
COC(=O)C(CC#Cc1ccc2c(c1)[C@]1(C(=O)N2)[C@H](c2ccc(OCCO)cc2)N2[C@H](c3ccccc3)[C@H](c3ccccc3)OC(=O)[C@H]2[C@@H]1C(=O)N1CCCCCCC1)C(=O)OC	.	.	-	.	-	.
Cc1ccc(N(C(=O)Nc2ccccc2)C2=NCCC2)cc1	-	.	-	-	-	-
O=C(O)c1ccc(-c2nc(-c3cccc(C(F)(F)F)c3)cs2)cc1	.	.	-	.	-	-
COc1ccc(C2CC(=O)C(C=NCCO)=C(O)C2)cc1 (centres undefined)	-	-	-	.	23.2	-
C[C@@H]1CN([C@@H](C)CO)C(=O)Cc2cc(NC(=O)Nc3ccccc3)ccc2O[C@@H]1CN(C)C(=O)Nc1ccccc1	.	-	-	-	.	-
COc1ccc(S(=O)(=O)N(C)C[C@@H]2Oc3ccc(NC(=O)c4ccncc4)cc3C(=O)N([C@@H](C)CO)C[C@@H]2C)cc1	.	-	-	36.7	-	-
CCCCn1cnc2c(SCCc3ccccc3)nc(N)nc21	-	99	-	-	-	.
O=C(C[C@H]1C[C@H]2c3cc(NS(=O)(=O)c4ccc(F)cc4)ccc3O[C@H]2[C@H](CO)O1)NCc1ccc(-c2ccccc2)cc1	-	-	.	-	18	-
COC(=O)c1sc(=S)n(Cc2ccccc2)c1C	-	-	-	.	-	-24.2
O=C(Cc1cccc2ccccc12)Nc1cc(C(=O)O)cc(C(=O)O)c1	-	-	-	-	-	-
CN(CC(=O)Nc1cccc(F)c1)C(=O)CCCc1c[nH]c2ccccc12	-	-	-	-	-	-26.4
CN1CCN(C(=O)C[C@@H]2CC[C@H]3[C@@H](COC[C@H](O)CN3Cc3cccc(F)c3)O2)CC1	-	-	-	-	-	-
O=C(O)Cc1ccc(N=Nc2c(O)c(C(=O)O)cc3ccccc23)cc1	-	-	-	.	30.8	-
O=C(Nc1cccc(Cl)c1)C1CCCN(S(=O)(=O)c2ccc(F)cc2)C1 (centres undefined)	.	125	.	.	.	.
O=C(Cc1ccccc1)N/N=C/c1ccc2c(c1)OCO2	-	.	-	.	.	-
O=C(Nc1ccc2nc3n(c(=O)c2c1)CCCCC3)c1c(F)ccc([N+](=O)[O-])c1F	-	203.6	-	.	-	-22.2
O=C(C[C@H]1CC[C@@H]2[C@H](COC[C@@H](O)CN2S(=O)(=O)c2ccc(F)cc2)O1)N[C@@H]1CCN(Cc2ccccc2)C1	-	-	-	-	-	-
Cn1c(NCCCO)nc2c1c(=O)n(Cc1ccccc1F)c(=O)n2C	.	-	.	.	39	-
CCCCCN1CN(S(=O)(=O)c2cccs2)c2nc3ccccc3nc21	-	.	-	-	-	-
Nc1ncnc2nc(SCc3ccccc3)[nH]c12	.	99	.	.	.	.
C/C=C/c1ccc([C@@H]2[C@@H](CO)N(C(=O)C3CCCC3)C23CN(C(=O)NC(C)C)C3)cc1	-	.	.	-	-	-
COc1ccc(CNCc2cccc(Oc3ccccc3)c2)cc1	-	-	-	-	-	-25
C/C(=N\S(=O)(=O)c1ccc(C)cc1)NC(=S)Nc1ccccc1	-	.	44	.	-	-
CC(=O)N(C)C[C@H]1Oc2ccc(N)cc2CC(=O)N(C)C[C@H]1C	-	.	.	.	.	-
CCCNC(=O)[C@@H]1[C@@H](CO)[C@@H]2Cn3c(ccc(-c4ccccc4F)c3=O)[C@@H]2N1CC1CC1	.	-	-	-	-	-
CCC(=O)N1C[C@H]2[C@@H](c3ccccc31)[C@@H](CO)N2Cc1cc(F)ccc1F	.	-	-	-	28	-
O=C(C[C@@H]1C=C[C@@H](NC(=O)c2ccc3c(c2)OCO3)[C@@H](CO)O1)NCc1ccc(F)cc1	-	-	-	-	-	-
